Data set [1] in a line: Selectivity index, ratio of IC50 for phytohemagglutininin-activated-PBMC to IC50 for Leishmania amazonensis MHOM/BR/1987/BA promastigotes. The data set is classed as functional. The procedure, abridged: (§1)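 Selectivity index is the IC50 on PHA-activated PBMC divided by the IC50 against the L. amazonensis or L. infantum promastigotes.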
The subject of data set [2] is PBMC. Put plainly: Cytotoxicity against human PBMC by MTT assay after 3 to 4 days. The data set is classed as cell-based. The gist of the method:
(§2)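 Freshly isolated PBMC from healthy volunteers were prepared on a Ficoll gradient and cultured in medium alone or stimulated with PHA (5 µg/ml). Compounds were added, and after 3–4 days cells were harvested, washed and counted by trypan blue exclusion; in some experiments MTT was used instead. IC50 was obtained by linear regression, and the maximum tolerated concentration was also assessed.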

Data set [3] in a line: Selectivity index, ratio of IC50 for phytohemagglutininin-activated-PBMC to IC50 for Leishmania infantum clone MCAN/GR/82/LEM497 promastigotes. Format: functional. The gist of the method:
as §1

In data set [4] the test system is PBMC. Put plainly: Cytotoxicity against human phytohemagglutininin-activated-PBMC by MTT assay after 3 to 4 days. The data set is classed as cell-based. The procedure, abridged: as §2
The test system of the next data set is Leishmania amazonensis. Nature of the data set: Antileishmanial activity against Leishmania amazonensis MHOM/BR/1987/BA promastigotes by MTT assay after 1 to 2 days. The data set is classed as functional, organism-based. The gist of the method:
(§3)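 Promastigotes harvested at stationary growth phase (10⁶/ml), washed and incubated with compounds in culture medium. Viability was read by MTT reduction to formazan, with detergent lysis and absorbance at 570 nm; in some experiments parasites were instead counted under microscope. […] Values are means of three independent experiments.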

A further data set concerns Leishmania infantum. Nature of the data set: Antileishmanial activity against Leishmania infantum clone MCAN/GR/82/LEM497 promastigotes by MTT assay after 1 to 2 days. Format: functional, organism-based. The procedure, abridged: as §3
The nature of data set [5]: Partition coefficient, log D at pH 7.4. The settings on record: octanol/water.

In the case of `CCCCC#Cc1nc2ccccc2n2cccc12`, the “Ratio IC50” value was 1.4 in data set [1] and 1 in data set [3]. The 50% inhibitory concentration (IC50) in the data set on PBMC [2] was determined as 50 µM; in the data set on PBMC [4], 25 µM; in the data set on Leishmania amazonensis, 18 µM; in the data set with Leishmania infantum, 25 µM. The logD in data set [5] amounted to 4.36.

In the case of `CCCc1nc2cc(OC)ccc2n2cccc12`, the IC50 in the data set on PBMC [2] is greater than 100 µM; in the data set on PBMC [4] it was 90 µM; in the data set on Leishmania amazonensis it was greater than 50 µM; with Leishmania infantum it was greater than 50 µM. The logD in data set [5] came to 3.4.

With `CCCCCc1nc2cc(OC)ccc2n2cccc12`, the “Ratio IC50” value in data set [1] and in data set [3] was less than 1 each time. In addition, the IC50 in the data set on PBMC [2] is 66 µM; in the data set with PBMC [4] it was 45 µM; in the data set on Leishmania amazonensis it was greater than 50 µM; in the data set with Leishmania infantum, greater than 50 µM. Further, the logD in data set [5] is 4.38.

As for `CCC/C=C/c1nc2ccccc2n2cccc12`, the figures for the “Ratio IC50” value in data set [1] and in data set [3] were 10.4 and 7.4, respectively. The IC50 is 70 µM in the data set on PBMC [2], 52 µM in the data set on PBMC [4], 5 µM in the data set on Leishmania amazonensis and 7 µM in the data set with Leishmania infantum. In data set [5], this compound registered a logD of 4.44.

With `COc1ccc(CCc2nc3ccccc3n3cccc23)cc1OC`, the “Ratio IC50” value in data set [1] was greater than 3.3. In addition, the IC50 in the data set with PBMC [2] is greater than 100 µM; with PBMC [4], greater than 100 µM; in the data set with Leishmania amazonensis, 30 µM; with Leishmania infantum, greater than 50 µM. The logD in data set [5] stood at 2.97.

For the compound `COc1ccc2c(c1)nc(/C=C/c1ccccc1)c1cccn12`, the IC50 in the data set with PBMC [2] was greater than 100 µM; in the data set on PBMC [4], greater than 100 µM; in the data set with Leishmania amazonensis, 36 µM; in the data set on Leishmania infantum, 5 µM.

`CCCc1nc2ccccc2n2cccc12`: the IC50 is greater than 100 µM with PBMC [2], 100 µM in the data set on PBMC [4], greater than 50 µM with Leishmania amazonensis and greater than 50 µM in the data set on Leishmania infantum. In data set [5], this compound showed a logD of 3.35.

For `C1=C(c2nc3ccccc3n3cccc23)CCCC1`, the IC50 was greater than 100 µM with PBMC [2], greater than 100 µM with PBMC [4], greater than 50 µM in the data set on Leishmania amazonensis and greater than 50 µM in the data set with Leishmania infantum. Besides, the logD in data set [5] is 4.12.

As to `C/C=C\c1nc2ccccc2n2cccc12`, the “Ratio IC50” value in data set [1] came out at 1.5; in data set [3], 7.5. Further, the IC50 amounted to 8 µM in the data set with PBMC [2], 6 µM in the data set on PBMC [4], 4 µM with Leishmania amazonensis and 0.8 µM in the data set with Leishmania infantum. In data set [5], this compound came in with a logD of 3.3.

With `C(=C\c1nc2ccccc2n2cccc12)/c1ccccc1`, in data set [1], the “Ratio IC50” value is on record as greater than 2.9. Also, the IC50 in the data set with PBMC [2] was greater than 100 µM; in the data set on PBMC [4], greater than 100 µM; in the data set with Leishmania amazonensis it was 35 µM; with Leishmania infantum, greater than 50 µM. The same compound showed a logD in data set [5] of 4.84.

Consider `C/C=C/c1nc2cc(OC)ccc2n2cccc12`, for which the results for the “Ratio IC50” value in data set [1] and in data set [3] were 0.7 and 2.5, respectively. Moreover, the IC50 is 5 µM with PBMC [2], 5 µM with PBMC [4], 7 µM in the data set with Leishmania amazonensis and 2 µM with Leishmania infantum. This compound registered a logD in data set [5] of 3.47.

Regarding `C/C=C/c1nc2ccc(OC)cc2n2cccc12`, the “Ratio IC50” value in data set [1] stood at 5; in data set [3], 10. Moreover, the IC50 in the data set with PBMC [2] was 7 µM; with PBMC [4] it was 5 µM; with Leishmania amazonensis, 1 µM; in the data set with Leishmania infantum, 0.5 µM. Also, the logD in data set [5] is 3.48.

For the compound `CCCCCc1nc2ccccc2n2cccc12`, the “Ratio IC50” value in data set [1] and in data set [3] was less than 1 in each case. Besides, the IC50 in the data set with PBMC [2] was greater than 100 µM; in the data set with PBMC [4] it was 30 µM; in the data set with Leishmania amazonensis, greater than 50 µM; with Leishmania infantum it was greater than 50 µM. In addition, the logD in data set [5] was 4.04.

Take `CCC/C=C/c1nc2cc(OC)ccc2n2cccc12`: the “Ratio IC50” value in data set [1] turned out to be 6.7; in data set [3], 40. The IC50 in the data set on PBMC [2] was 60 µM; in the data set with PBMC [4], 40 µM; in the data set with Leishmania amazonensis, 6 µM; in the data set on Leishmania infantum it was 1 µM. In data set [5], the logD turned out to be 4.52.

In the case of `C=Cc1nc2ccccc2n2cccc12`, the figures for the “Ratio IC50” value in data set [1] and in data set [3] were 0.3 and 2, respectively. Moreover, the IC50 in the data set on PBMC [2] is 3 µM; in the data set on PBMC [4], 1 µM; in the data set with Leishmania amazonensis, 3 µM; in the data set with Leishmania infantum, 0.5 µM. Further, in data set [5], the logD was 3.08.

For `C/C=C/c1nc2ccccc2n2cccc12`, the results for the “Ratio IC50” value in data set [1] and in data set [3] were 10 and 7.1, respectively. Moreover, the IC50 in the data set with PBMC [2] stood at 6 µM; in the data set with PBMC [4], 5 µM; in the data set with Leishmania amazonensis, 0.5 µM; in the data set on Leishmania infantum it was 0.7 µM. In data set [5], the logD is 3.44.

Turning to `c1ccc(-c2nc3ccccc3n3cccc23)cc1`, the IC50 is greater than 100 µM in the data set on PBMC [2], greater than 100 µM with PBMC [4], greater than 50 µM with Leishmania amazonensis and greater than 50 µM in the data set on Leishmania infantum. The compound further displayed a logD in data set [5] of 3.6.

On to `c1ccc2c(c1)nc(CCc1ccc3c(c1)OCO3)c1cccn12`, for which the “Ratio IC50” value in data set [1] was 9.3. Moreover, the IC50 is greater than 100 µM in the data set with PBMC [2], 65 µM with PBMC [4], 7 µM in the data set with Leishmania amazonensis and greater than 50 µM with Leishmania infantum. Moreover, in data set [5], the logD worked out at 3.84.

`CCCCC#Cc1nc2cc(OC)ccc2n2cccc12`: the “Ratio IC50” value in data set [1] was 1.7; in data set [3] it was 0.7. Moreover, the IC50 in the data set with PBMC [2] amounted to 6 µM; in the data set on PBMC [4] it was 5 µM; in the data set on Leishmania amazonensis, 3 µM; in the data set on Leishmania infantum, 7 µM. This compound also displayed a logD in data set [5] of 4.35.

In the case of `CCC/C=C/c1nc2ccc(OC)cc2n2cccc12`, the results for the “Ratio IC50” value in data set [1] and in data set [3] were 7.5 and 12, respectively. The IC50 amounted to 55 µM in the data set on PBMC [2], 30 µM with PBMC [4], 4 µM in the data set on Leishmania amazonensis and 2.5 µM in the data set on Leishmania infantum. The compound also gave a logD in data set [5] of 4.3.

`C[C@H]1O[C@H]1c1nc2ccccc2n2cccc12` (relative stereo): the IC50 in the data set on PBMC [2] is greater than 100 µM; in the data set with PBMC [4] it was greater than 100 µM; in the data set on Leishmania amazonensis, greater than 50 µM; with Leishmania infantum, greater than 50 µM. The same compound gave a logD in data set [5] of 2.55.

Consider `C[C@@H]1O[C@H]1c1nc2ccccc2n2cccc12` (relative stereo), for which the IC50 in the data set with PBMC [2] was greater than 100 µM; in the data set on PBMC [4], greater than 100 µM; in the data set on Leishmania amazonensis, greater than 50 µM; in the data set on Leishmania infantum, greater than 50 µM. In addition, the logD in data set [5] is 2.61.

With `C[C@@H]1[C@H](O)[C@@H](C)/C=C/C=C/C=C/C=C/C=C/C=C/C=C/[C@H](O[C@@H]2O[C@H](C)[C@@H](O)[C@H](N)[C@@H]2O)C[C@@H]2O[C@](O)(C[C@@H](O)C[C@@H](O)[C@H](O)CC[C@@H](O)C[C@@H](O)CC(=O)O[C@H]1C)C[C@H](O)[C@H]2C(=O)O` [AMPHOTERICIN B], the results for the “Ratio IC50” value in data set [1] and in data set [3] were 96 and 106.6, respectively. Besides, the IC50 with PBMC [2] was greater than 100 µM; in the data set with PBMC [4], 96 µM; in the data set on Leishmania amazonensis, 1 µM; with Leishmania infantum, 0.9 µM.

With `C/C=C/c1ccc2ccccc2n1` [CHIMANINE B], the results for the “Ratio IC50” value in data set [1] and in data set [3] were 8.4 and 6, respectively. Moreover, the IC50 in the data set with PBMC [2] turned out to be 43 µM; in the data set on PBMC [4] it was 42 µM; in the data set with Leishmania amazonensis, 5 µM; in the data set on Leishmania infantum, 7 µM. The same compound had a logD in data set [5] of 2.23.

The values are drawn from ChEMBL document CHEMBL1144505, “Synthesis, analytical behaviour and biological evaluation of new 4-substituted pyrrolo[1,2-a]quinoxalines as antileishmanial agents” (Bioorg Med Chem, 2007).
